# An excerpt weighted towards active compounds, which were near 1.5% of everything screened.
# PPC-1+TRAIL kill: kills PPC-1 cancer cells in the presence of TRAIL. cell killing (% activity), % at 4 µM or 5 µM. PPC-1 cells + TRAIL, ATPLite viability luminescence. hit rate 0.41% among 220,000;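 active = cell killing above 50% in the first pass at 4 µM, then a duplicate retest at 5 µM averaging 50% or more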;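 also: plate controls were cells with TRAIL plus DMSO for no effect and medium-only wells lacking cells for full effect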
# FLuc act counter: affects firefly luciferase, flagging false hits in luciferase stimulation screens; 200,000 tested, under 10 active; ATPlite luciferase biochemical, luminescence, 10 min; 0 = ATP-free wells, 1 = DMSO control; activation factor at 10 µM; P08659;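 active = luciferase activation factor, scaled between plate controls, of at least 2 with compound at 10 µM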
# Target sequence (P08659 whole entry, looked up): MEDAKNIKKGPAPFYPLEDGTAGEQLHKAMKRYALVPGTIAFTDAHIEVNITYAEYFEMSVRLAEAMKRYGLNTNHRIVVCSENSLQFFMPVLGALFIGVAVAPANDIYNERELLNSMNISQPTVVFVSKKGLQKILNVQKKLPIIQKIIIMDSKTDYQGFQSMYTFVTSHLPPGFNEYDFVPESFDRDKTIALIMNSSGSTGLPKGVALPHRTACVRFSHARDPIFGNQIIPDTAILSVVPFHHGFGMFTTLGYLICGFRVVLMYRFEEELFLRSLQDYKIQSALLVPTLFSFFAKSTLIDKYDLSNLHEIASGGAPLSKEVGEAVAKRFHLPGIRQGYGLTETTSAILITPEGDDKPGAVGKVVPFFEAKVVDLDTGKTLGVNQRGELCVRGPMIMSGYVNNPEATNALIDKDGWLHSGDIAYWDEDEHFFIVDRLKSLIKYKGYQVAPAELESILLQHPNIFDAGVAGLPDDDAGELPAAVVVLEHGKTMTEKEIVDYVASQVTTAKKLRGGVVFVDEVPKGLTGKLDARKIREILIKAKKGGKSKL
#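 Assay system: Luciferase/luciferin detection reagent, cell-free biochemical luciferase assay / Read-out: luciferase activation / Benchmarks: No-ATP low control, compound-free enzyme-plus-ATP high control / Medium: PBS buffer for ATP / Detection: luminescence measurement of luciferase light output / Schedule: 10 min at ambient temperature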
# TRAIL sens C8: caspase-8 TRAIL sensitization; NB7+C8 cells + TRAIL, ATPlite viability luminescence; inhibition (viability loss, TRAIL sensitization), % at 10 µM; hit rate 1% among 360,000; AID 624354;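 active = compounds causing at least 50% loss of cell viability in the single-dose screen, relative to plate controls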
# FLuc inh counter: inhibits firefly luciferase, flagging false hits in luciferase inhibition screens | P08659 | ATPLite firefly luciferase biochemical luminescence, 10 min | inhibition, % at 10 µM | hit rate 1.5% among 200,000 | AID 1006;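 active = inhibition above about 50% when tested at 10 µM, limit read from the data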
# An asterisk follows results filed as active; x = not tested or not shown; ! = a repeat was not active.
SMILES,PPC-1+TRAIL kill,FLuc act counter,TRAIL sens C8,FLuc inh counter
COc1ccc(CNC(=O)Cc2ccc(NC(=O)C3=C(C)OCCS3)cc2)cc1,x,x,71*,x
Clc1cccc(CN2CCc3c([nH]c4ccccc34)C2)c1,x,x,20,x
N/C(=N\OC(=O)CCCc1ccccc1)c1ccccc1,x,x,-8,x
Cc1ccc(NC(=O)CCn2c(=O)c3cccn3c3ccccc32)cc1C,x,x,-13,x
Cc1ccc(-c2cnn(-c3ccccc3)c2N)cc1,x,x,79*,x
Fc1ccc(/C=C/c2nnc(-c3cccs3)o2)cc1,13,0.7,20,28
C[C@H](CO)N1C[C@H](C)[C@@H](CN(C)Cc2ccccn2)Oc2ncc(-c3ccccc3)cc2C1=O,x,x,4,x
COc1cc(CC(=O)N2c3ccccc3N=C(c3ccccc3)C2C(=O)NCc2ccccc2)cc(OC)c1 (stereo unspecified),x,x,8,x
CC(=O)Nc1ccc(NC(=O)CSc2ccc(-c3ccc4c(c3)OCO4)nn2)cc1,27,1,28,3
Cc1ccccc1OCC(=O)O/N=C(\N)Cc1cccs1,x,1,-20,-2
CCc1ccc(C(=O)COC(=O)c2cccs2)cc1,11,0.1,-1,87*
COc1ccc(CNC(=O)COc2ccc(Br)c(C)c2)cc1,x,x,-20,x
O=C(N/N=C/C(Cl)=C/c1ccccc1)c1ccncc1,13,0.8,16,22
O=C(CSc1nc(-c2ccccc2)c(-c2ccccc2)o1)NCCCO,x,x,-19,x
O=C(CCl)Nc1ccccc1C(=O)Nc1ccc2c(c1)OCO2,44,x,50*,x
O=c1[nH]c(/C(=N\O)c2ccccc2)no1,41,1,73*,0
COc1ccc(-c2noc(-c3ccc4c(c3)OCO4)n2)cc1,29,0.5,45*,48
CCn1cnc2cc(NC(=O)c3cccs3)ccc21,17,0.5,23,51*
O=C(NNc1c2ccccc2nc2ccccc12)c1ccccc1O,16,0.9,0,8
CCc1ccc(C(=O)Nc2nc3ccccc3[nH]2)cc1,x,x,96*,x
O=C(NCC1CCCC(CNC(=O)Nc2ccc(Cl)cn2)C1)Nc1ccc(Cl)cn1 (stereo unspecified),x,x,-6,x
O=C(NC(=S)N1CCc2ccccc21)c1ccccc1Cl,x,x,23,x
CN(Cc1cccc(F)c1)C(=O)c1ccc(S(=O)(=O)N2CCOCC2)cc1,x,x,-11,x
CN(c1ccccc1)S(=O)(=O)c1ccc(-c2ccccc2)cc1,x,x,6,x
COc1cc(C)c(NC(=O)c2cc(C3CC3)nc3c2cnn3C(C)C)cc1OC,x,x,13,x
SMILES,PPC-1+TRAIL kill,FLuc act counter,TRAIL sens C8,FLuc inh counter
O=Nc1ccc(NOC(=O)c2ccccc2Br)cc1,24,0.2,-3,77*
O=C(NCc1ccccc1F)Nc1nnc([C@H]2C[C@H](O)[C@@H](CO)O2)s1,x,x,1,x
CCCCCC(=O)N1C[C@H](n2cc(C3CC3)nn2)[C@@H](O)C[C@@H]1c1ccccc1,x,x,-3,x
N#Cc1cc([N+](=O)[O-])ccc1NC(=O)CSc1n[nH]c(=O)[nH]c1=O,x,x,-12,x
Cc1[nH]n(-c2ccccc2)c(=O)c1/C=N\NC(=O)C1COc2ccccc2O1 (stereo unspecified),72*,0.1,85*,93*
CSCCC(NC(C)=O)C(=O)Oc1ccc2c3c(c(=O)oc2c1)CCCC3 (stereo unspecified),8,0.9,17,8
O=C(Nc1ccccc1C(=O)N/N=C/c1ccco1)c1ccccc1,24,0.2,19,76*
CCOC(=O)Cc1cc(=O)n2[nH]c(-c3ccc(C)cc3)cc2n1,24,0.5,14,54*
Cc1ccc(C(O)(C(=O)NN(C(=O)c2ccccc2)c2ccccc2)c2ccc(C)cc2)cc1,5,1,-7,0
CC(=O)c1ccc(NC(=O)c2ccn[nH]2)cc1,27,0.4,48,60*
c1ccc(-c2ccc(-c3ccccn3)nn2)nc1,16,0.4,x,60*
Cc1cc(/C=C(\C#N)C(=O)Nc2ccccc2)c(C)n1-c1cccnc1,26,0.5,34,51*
O=C(NC(Cc1ccccc1)C(=O)O)/C(=C\c1ccc(Cl)cc1)NC(=O)c1ccco1 (stereo unspecified),x,x,-11,x
CC(C)c1ccc(/C=C2\SC(=O)N(CC(=O)NCCCn3ccnc3)C2=O)cc1,x,x,46,x
COc1ccc(NC(=O)C2CC(=O)N(Cc3ccco3)C2)cc1Cl (stereo unspecified),x,x,0,x
C#CCSc1nnc(-c2ccc(OC)cc2)o1,19,0.6,92*,37
CCOc1ccccc1CNC(=O)C1CCN(c2nnc(C)c3c(C)n(-c4ccc(C)cc4)nc23)CC1,x,x,71*,x
COc1ccc(/C=N\NC(=O)C2=NNC(=O)C2C)cc1 (stereo unspecified),29,0.3,39,69*
Cc1cc(NC(=O)NC(=O)c2ccc(F)cc2F)n[nH]1,28,0.5,23,53*
Cc1c(P(=S)(c2ccccc2)c2ccccc2)[n+]2ccccc2n1CCc1ccccc1,x,x,53*,x
CCc1nnc(NC(=O)c2nc(S(=O)(=O)Cc3cccc(C)c3)ncc2Cl)s1,x,x,98*,x
Cc1ccccc1Nc1nnc(SCC(=O)N(C)C2CCS(=O)(=O)C2)s1 (stereo unspecified),13,1,-16,-3
c1ccc(CSc2ccc(-c3cccs3)nn2)cc1,24,0.3,54*,66*
Cc1cccc(C(=O)Nc2ccc(NC(=O)c3cccc(C)c3)cc2)c1,x,x,25,x
O=C(O)/C=C/C(=O)NNC(=O)c1cc(-c2ccccc2)n[nH]1,22,0.6,51*,44
SMILES,PPC-1+TRAIL kill,FLuc act counter,TRAIL sens C8,FLuc inh counter
CC1(C)N=C(N)N=C(N)N1c1ccc(OCC(=O)N2CCOCC2)cc1,x,x,75*,x
Cn1c(N=Nc2ccccc2)nc2ccccc21,85*,0,93*,95*
O=C(N/N=C/c1ccco1)c1ccncc1,-2,1,-4,1
COc1ccc(/C(N)=N/OC(=O)c2ccc3ccccc3c2)cc1OC,x,x,96*,x
Cc1ccc(NC(=O)c2ccc3ccccc3n2)nc1,40,0.3,28,73*
O=C(CC(Nc1ccc(Cl)cc1)C(=O)O)c1ccccc1 (stereo unspecified),44,0.3,62*,69*
O=C(COc1ccc2ccccc2c1)NC1=NCCS1,11,0.5,32,46
CCOC(=O)N1CCN(C(=O)CSc2ccc(-c3ccc(OC)cc3)nn2)CC1,32,0.4,20,58*
COc1ccc(-c2cc(C(=O)N3CCCCC3)c3ccccc3n2)cc1,x,x,31,x
Cc1ccc(S(=O)(=O)N2CCOC2CNC(=O)C(=O)NCCCN2CCOCC2)cc1 (stereo unspecified),x,x,-26,x
COc1ccc(/C=C/C(=O)Nc2cc(C)nn2-c2nc3ccccc3[nH]2)cc1,49,0.3,71*,67*
CCOC(=O)CNC(=O)CSc1nnc(NC(=O)c2ccc3c(c2)OCO3)s1,x,x,83*,x
NC(=O)c1cc(Cl)ccc1OCC(=O)Nc1ccc2c(c1)OCO2,x,x,69*,x
Cn1c(CCC(=O)Nc2cc(S(C)(=O)=O)ccc2Cl)nc2cc(S(=O)(=O)N3CCOCC3)ccc21,x,x,0,x
Cc1cc(=O)n2[nH]c(-c3ccccc3)cc2n1,24,0.9,-11,11
C=CCNC(=O)c1cc(-c2ccc3c(c2)OCO3)on1,x,x,51*,x
COC(=O)c1c(NC(=O)CN2CCN(c3ncccn3)CC2)sc(C(N)=O)c1C,x,x,0,x
O=C1CCC(=O)N1c1ccc(-c2nc3ccccc3s2)cc1,31,0.1,78*,88*

# Source: PubChem
